# Assay results as given in publication PMC7894400 (CPT: Pharmacometrics & Systems Pharmacology, 2021).
# “And” between values parts separate entries of the source, which are not always exact repeats. Identical values can stand only once. “Also recorded” adds a separate entry of the source.
# Key:
# CYP3A and UGT1A4 = conditions: cited from earlier work
# [1] = cited from earlier work
# [2] = Population pharmacokinetic; format: in vivo, human
# Procedure, shortened: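 Pooled plasma data from a phase I/II study in ALK+ or ROS1+ NSCLC (10–200 mg oral q.d. or 35–100 mg b.i.d.) plus six healthy-participant studies (100 mg oral doses; one study 50 mg i.v.). Nonlinear mixed effects, FOCEI; central/peripheral volumes, first-order ka, F; clearance time-varying from single-dose CLI to steady-state CLMX via induction rate constant; exponential between-subject effects; covariates include rabeprazole co-administration on ka and F.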
# [3] = cited from earlier work; remark: listed apart in the source
# [4] = healthy volunteers, study B7461008
# [5] = bootstrap mean, 1,000 resampled datasets
# [6] = high BWT 91.3 kg (90th percentile), final PopPK model prediction
# [7] = highest possible exposure at 100 mg q.d.: BWT 50 kg, BALB 3.2 mg/dL, no PPI use
# [8] = low BWT 50 kg (10th percentile), final PopPK model prediction
# [9] = lowest possible exposure at 100 mg q.d.: BWT 91.3 kg, BALB 4.6 mg/dL, PPI use
compound,measurement,setting,value
C[C@H]1Oc2cc(cnc2N)-c2c(nn(C)c2C#N)CN(C)C(=O)c2ccc(F)cc21 [lorlatinib],metabolizing enzymes,CYP3A and UGT1A4,"metabolized primarily by cytochrome P450 (CYP)3A and UGT1A4, and to a lesser extent by CYP2C8, CYP2C19, CYP3A5, and UGT1A3"
same,effect of a high-fat meal on lorlatinib exposure,[1],not to have a meaningful effect
same,effect of PPI rabeprazole co-administration on lorlatinib AUCinf,[1]; [4],no effect; also recorded: without changing
same,reduction of lorlatinib Cmax by co-administration of the PPI rabeprazole,[1]; [4],~ 30% and 30%
same,lower CL (initial and time-varying induced) compared with 100 mg q.d.,[2]; 10 mg q.d. lorlatinib,12.4%
same,higher CL (initial and time-varying induced) compared with 100 mg q.d.,[2]; 200 mg q.d. lorlatinib,13.8%
same,decrease in ka relative to a typical patient without PPI use,[2]; PPI use,67.5%
same,θ CLMX,[2]; [5],14.584 L/h
same,θ D1,[2]; [5],1.149 h
same,θ F,[2]; [5],0.764
same,θ IND,[2]; [5],0.027
same,θ PPI on ka,[2]; [5],−0.664
same,θ Q,[2]; [5],22.491 L/h
same,θ V2,[2]; [5],120.618 L
same,θ V3,[2]; [5],156.640 L
same,θ ka,[2]; [5],3.128 h⁻¹
same,ωFωCL,[2]; [5],-0.005
same,ωV2ωV3,[2]; [5],−0.017
same,ω^2 F,[2]; [5],0.023
same,ω^2 V2,[2]; [5],0.085
same,ω^2 V3,[2]; [5],0.099
same,ω^2 ka,[2]; [5],2.345
same,increase in CL with every unit of BALB over 4 mg/dL,[2]; final PopPK model,6.68%
same,θ BALB on CL (covariate effect of baseline albumin),[2]; final PopPK model estimate,0.067
same,"θ D1, zero-order duration of absorption",[2]; final PopPK model estimate,1.15 h and 1.148 h
same,θ PPI on ka (covariate effect of proton pump inhibitor use),[2]; final PopPK model estimate,–0.675
same,θ TDOSE on CL (covariate effect of total daily dose),[2]; final PopPK model estimate,0.001
same,θ WNCL on CL (covariate effect of standardized creatinine clearance),[2]; final PopPK model estimate,0.235
same,ωFωCL (IIV covariance),[2]; final PopPK model estimate,-0.006
same,ωV2ωV3 (IIV covariance),[2]; final PopPK model estimate,−0.017
same,ω^2 F (IIV),[2]; final PopPK model estimate,0.022
same,ω^2 V2 (IIV),[2]; final PopPK model estimate,0.086
same,ω^2 V3 (IIV),[2]; final PopPK model estimate,0.101
same,ω^2 ka (IIV),[2]; final PopPK model estimate,2.329
same,"θ ka, first-order absorption rate constant","[2]; final PopPK model estimate, no PPI use",3.1 h⁻¹ and 3.11 h⁻¹ and 3.113 h⁻¹
same,"θ IND, rate constant of induction","[2]; final PopPK model estimate, unit not given",0.0199 and 0.020
same,increase in CL compared with the typical patient (BALB 4 mg/dL),[2]; high BALB 4.6 mg/dL (90th percentile),4%
same,increase in CL relative to the typical patient,[2]; [6],22%
same,increase in V2 relative to the typical patient,[2]; [6],30.4%
same,change in ka compared with a typical patient,[2]; [7],unchanged
same,decrease in CL compared with a typical patient,[2]; [7],26.5%
same,decrease in V2 compared with a typical patient,[2]; [7],28.6%
same,bioavailability,"[2]; human, plasma, oral",75.9%
same,reduction in CL relative to a typical patient,[2]; [8],22.3%
same,reduction in V2 relative to a typical patient,[2]; [8],28.6%
same,decrease in ka compared with a typical patient,[2]; [9],67.5%
same,increase in CL compared with a typical patient,[2]; [9],26.9%
same,increase in V2 compared with a typical patient,[2]; [9],30.4%
same,dose-limiting toxicities,"[3]; 150 mg q.d., dose escalation portion of Study B7461001",dose‐limiting toxicities were seen
same,steady-state lorlatinib CL versus dose,"[3]; Study B7461001, noncompartmental analysis",increased with increasing dose
same,levels of CYP3A4 activity (urine 6-beta-hydroxy-cortisol/cortisol and plasma 4-beta-hydroxy-cholesterol/cholesterol ratios),"[3]; phase I portion of B7461001, multiple dosing",initially increased with time following multiple dosing
same,accumulation after multiple dosing,[3]; phase I portion of B7461001,less than expected
